Results taken from ChEMBL document CHEMBL1128641, “N-3-substituted pyrimidinones as potent, orally active, AT1 selective angiotensin II receptor antagonists” (J Med Chem, 1995).

Legend:
Rattus norvegicus [1] = assay: Time duration was determined from onset of the action till no response after (i.v.) administration of 1 mg/kg in anesthetized, ganglion blocked, A II- infused rat; type: functional; conditions: route intravenous
Method in brief: (§1)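 Male Sprague-Dawley rats (300–400 g) were anesthetized with urethane (1.25 g/kg im) and ganglion-blocked with pentolinium (0.1 mg/kg/min), with carotid BP recorded at 37 °C. After three reproducible A II challenges (100 ng/kg iv, every 10 min), compound was given iv 5 min before the next challenge. Challenges continued until the response returned near basal, with one dose per animal. Vehicle was 1% DMSO/stoichiometric NaOH or 0.5% methocel.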

[2] = target: T1, Angiotensin II receptor (Rattus norvegicus) (UniProt P29089+P25095+P35351); assay: Effect on pressure response to angiotensin II receptor (AII) after (i.v.) administration of 1 mg/kg in anesthetized, ganglion blocked, AII-infused rat in vivo; type: functional, organism-based; design: dose 1 mg/kg
T1 sequence (P35351 whole entry, looked up, one chain of several, the tested form may be a part): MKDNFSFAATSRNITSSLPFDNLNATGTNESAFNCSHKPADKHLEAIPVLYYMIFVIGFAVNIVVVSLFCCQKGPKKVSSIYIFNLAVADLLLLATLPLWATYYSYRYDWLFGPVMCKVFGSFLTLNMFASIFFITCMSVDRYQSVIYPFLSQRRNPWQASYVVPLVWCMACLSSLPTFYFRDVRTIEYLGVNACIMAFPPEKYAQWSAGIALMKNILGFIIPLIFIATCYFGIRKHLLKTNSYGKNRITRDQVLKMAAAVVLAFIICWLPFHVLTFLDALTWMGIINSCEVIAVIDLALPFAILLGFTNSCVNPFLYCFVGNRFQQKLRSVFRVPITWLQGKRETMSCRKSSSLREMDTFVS
Method in brief: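 After three reproducible A II challenges (100 ng/kg iv, every 10 min), compound was given iv 5 min before the next challenge. Challenges continued until the response returned near basal, with one dose per animal. Vehicle was 1% DMSO/stoichiometric NaOH or 0.5% methocel.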

Rattus norvegicus [3] = assay: Time duration was determined from onset of the action till no response after […] administration of 1 mg/kg in anesthetized, ganglion blocked, A II- infused rat; type: functional
[4] = target: T2, Angiotensin II receptor (AT-1) type-1 (Rattus norvegicus, UniProt P29089+P25095); assay: Displacement of [3H]angiotensin II from Angiotensin II type 1 receptor in rat adrenal cortical membrane; type: cell membranes
T2 sequence (P29089 whole entry): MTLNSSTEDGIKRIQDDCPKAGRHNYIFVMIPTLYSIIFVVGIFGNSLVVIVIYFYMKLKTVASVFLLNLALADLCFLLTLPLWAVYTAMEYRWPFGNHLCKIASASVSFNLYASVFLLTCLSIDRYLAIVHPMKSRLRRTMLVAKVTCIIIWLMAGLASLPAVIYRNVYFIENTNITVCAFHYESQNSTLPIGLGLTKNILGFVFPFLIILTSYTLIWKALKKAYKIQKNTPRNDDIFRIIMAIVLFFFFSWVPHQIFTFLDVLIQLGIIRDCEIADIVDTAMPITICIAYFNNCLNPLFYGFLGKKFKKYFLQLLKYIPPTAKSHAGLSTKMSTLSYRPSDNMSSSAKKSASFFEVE
T2 sequence (P25095 whole entry): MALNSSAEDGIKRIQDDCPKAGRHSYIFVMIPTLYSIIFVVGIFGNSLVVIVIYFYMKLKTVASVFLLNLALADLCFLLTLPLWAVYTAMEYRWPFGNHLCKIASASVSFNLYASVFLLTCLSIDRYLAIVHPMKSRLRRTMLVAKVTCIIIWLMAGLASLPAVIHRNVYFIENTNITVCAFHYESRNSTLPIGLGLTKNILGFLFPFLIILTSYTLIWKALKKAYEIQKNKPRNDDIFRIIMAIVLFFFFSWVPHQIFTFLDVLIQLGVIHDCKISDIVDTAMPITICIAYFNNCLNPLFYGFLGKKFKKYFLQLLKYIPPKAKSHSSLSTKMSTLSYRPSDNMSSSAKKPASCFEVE

[5] = target: T1, Angiotensin II receptor (Rattus norvegicus); assay: Effect on pressure response to angiotensin II receptor (AII) after […] administration of 1 mg/kg in anesthetized, ganglion blocked, A II- infused rat was determined in vivo; type: functional, organism-based; design: dose 1 mg/kg
Method in brief: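 Compound was given intraduodenally, one dose per animal, in 1% DMSO/stoichiometric NaOH or 0.5% methocel. Inhibition was read 30 min after dosing; the 1 mg/kg duration is the time from onset until inhibition was no longer significant.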

[6] = target: Type-2 angiotensin II receptor (Bos taurus, UniProt G5E6F7); assay: Binding affinity towards Angiotensin II type 2 receptor in bovine cerebellar cortical membranes; Inactive
[7] = target: T1, Angiotensin II receptor (Rattus norvegicus); assay: Effect on pressure response to angiotensin II receptor (AII) after (i.v.) administration of 1 mg/kg in anesthetized, ganglion blocked, A II- infused rat was determined in vivo; type: functional, organism-based; design: dose 1 mg/kg; conditions: at 1 mg/kg; method in brief: as §1
Rattus norvegicus [8] = assay: Time from onset of the action at a dose of 1 mg/kg until significant inhibition of pressure response is no longer observed in anesthetized, ganglion blocked, A II- infused rat after […] administration; type: functional
Rattus norvegicus [9] = assay: ime duration was determined from onset of the action till no response after […] in anesthetized, ganglion blocked, A II- infused rat; type: functional

| SMILES | Duration (Rattus norvegicus [1]) [min] | ED50 [2] [mg/kg] | Duration (Rattus norvegicus [3]) [min] | Ki [4] [nM] | ED50 [5] [mg/kg] | Ki [6] [µM] | inhibition [7] [%] | Duration (Rattus norvegicus [8]) [min] | Duration (Rattus norvegicus [9]) [min] |
| --- | --- | --- | --- | --- | --- | --- | --- | --- | --- |
| CCCCc1nc(C)n(Cc2occc2C(=O)O)c(=O)c1Cc1ccc(-c2ccccc2-c2nn[nH]n2)cc1 | 45 | 0.43 | 75 | 16 | 14.5 | > 4 |  |  |  |
| CCCCc1nc(C)n(Cc2sccc2C(=O)O)c(=O)c1Cc1ccc(-c2ccccc2-c2nnn[nH]2)cc1 |  |  |  |  |  | > 4 |  |  |  |
| CCCCc1nc(C)n(Cc2occc2C(=O)O)c(=O)c1Cc1ccc(-c2ccccc2C(=O)O)cc1 | 25 | 0.85 |  | 264 |  | > 4 |  |  |  |
| CCCCc1ncnc(O)c1Cc1ccc(-c2ccccc2C(=O)O)cc1 | 35 |  |  | 148 |  | > 4 | 50 |  |  |
| CCCCc1nc(C)n(Cc2occc2C(=O)OC)c(=O)c1Cc1ccc(-c2ccccc2-c2nnn[nH]2)cc1 |  |  |  |  |  | > 4 |  |  |  |
| CCCCc1nc(C)n(Cc2ccccc2C(=O)O)c(=O)c1Cc1ccc(-c2ccccc2-c2nn[nH]n2)cc1 | 65 | 0.31 |  | 18 | 4.2 | > 4 |  | >120 |  |
| CCCCc1nc(C)n(Cc2sccc2C(=O)O)c(=O)c1Cc1ccc(-c2ccccc2C(=O)O)cc1 | 15 |  |  | 181 |  | > 4 | 33 |  |  |
| CCCCc1nc(C)n(Cc2occc2C(=O)OC)c(=O)c1Cc1ccc(-c2ccccc2-c2nn[nH]n2)cc1 | 65 | 0.3 | >120 | 0.58 | 1.44 |  |  |  |  |
| CCCCc1nc(C)n(Cc2ccsc2C(=O)OC)c(=O)c1Cc1ccc(-c2ccccc2-c2nn[nH]n2)cc1 | 65 | 0.54 | >120 | 2.1 | 2.67 | > 4 |  |  |  |
| CCCCc1nc(C)n(Cc2cccs2)c(=O)c1Cc1ccc(-c2ccccc2-c2nnn[nH]2)cc1 | 55 |  | 60 |  |  | > 4 |  |  |  |
| CCCCc1nc(C)[nH]c(=O)c1Cc1ccc(-c2ccccc2-c2nnn[nH]2)cc1 |  |  |  |  |  | > 4 |  |  |  |
| CCCCc1ncn(Cc2ccccc2)c(=O)c1Cc1ccc(-c2ccccc2C(=O)O)cc1 | 25 |  |  | 40 |  | > 4 | 39 |  |  |
| CCCCc1nc(C)nc(O)c1Cc1ccc(-c2ccccc2C(=O)O)cc1 | 35 |  |  | 113 |  | > 4 | 53 |  |  |
| CCCCc1nc(C)nc(O)c1Cc1ccc(-c2ccccc2-c2nn[nH]n2)cc1 | 55 |  |  | 3 |  |  | 87 |  |  |
| CCCCc1nc(C)n(Cc2ccccc2)c(=O)c1Cc1ccc(-c2ccccc2-c2nn[nH]n2)cc1 | 45 | 1.07 | 60 | 3 | > 10 |  |  |  |  |
| CCCCc1nc(C)cc(=O)n1Cc1ccc(-c2ccccc2C(=O)O)cc1 | 15 |  |  | 263 |  | > 4 | 34 |  |  |
| CCCCc1nccc(=O)n1Cc1ccc(-c2ccccc2C(=O)O)cc1 | 35 |  |  | 1097 |  | > 4 | 42 |  |  |
| CCCCc1nc(C)n(Cc2sccc2C(=O)OC)c(=O)c1Cc1ccc(-c2ccccc2-c2nnn[nH]2)cc1 | 65 |  | >120 |  |  | > 4 |  |  |  |
| CCCCc1nc(C)n(Cc2sccc2C(=O)O)c(=O)c1Cc1ccc(-c2ccccc2-c2nn[nH]n2)cc1 | 55 | 0.45 |  | 14 | 7.24 |  |  |  | >120 |
| CCCCc1ncn(Cc2cccs2)c(=O)c1Cc1ccc(-c2ccccc2C(=O)O)cc1 | 15 |  |  | 60 |  | > 4 | 23 |  |  |
| CCCCc1nc(Cl)c(CO)n1Cc1ccc(-c2ccccc2C(=O)O)cc1 | 25 |  |  |  |  |  | 48 |  |  |
| CCCCc1nc(C)n(Cc2ccccc2)c(=O)c1Cc1ccc(-c2ccccc2-c2nnn[nH]2)cc1 |  |  |  |  |  | > 4 |  |  |  |
| CCCCc1ncn(Cc2ccccc2C(=O)O)c(=O)c1Cc1ccc(-c2ccccc2C(=O)O)cc1 | 25 |  |  | 379 |  | > 4 | 43 |  |  |
| CCCCc1nc(Cl)c(CO)n1Cc1ccc(-c2ccccc2-c2nnn[nH]2)cc1 [LOSARTAN] | 55 | 0.32 | 120 |  | 3.7 |  |  |  |  |
| CCCCc1nc(C)n(Cc2ccccc2C(=O)O)c(=O)c1Cc1ccc(-c2ccccc2C(=O)O)cc1 | 15 |  |  | 401 |  | > 4 | 46 |  |  |
| CCCCc1ncn(Cc2ccc(C(=O)O)cc2)c(=O)c1Cc1ccc(-c2ccccc2C(=O)O)cc1 | 25 |  |  |  |  | > 4 | 46 |  |  |
